Experimental data reported in ChEMBL document CHEMBL5038590, “Discovery of G Protein-Biased Ligands against 5-HT7R” (J Med Chem, 2021).
pEC50, pKi: −log10 of the molar value.

Experiments:
[1] = Cmax in ICR mouse plasma at 10 mg/kg, ip measured upto 8 hrs by LC-MS/MS analysis; type: ADME, organism-based; parameters: route intraperitoneal, dose 10 mg/kg, time <=8
In short: (§1)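 Male ICR mice, 7–8 weeks, 30 ± 5 g; single dose 1 mg/kg iv or 10 mg/kg ip (n = 4 each). Carotid artery blood at 0, 0.08 (iv only), 0.25, 0.5, 1, 2, 4, 6, 8 h. Plasma precipitated with acetonitrile containing internal standard, quantified by LC–MS/MS. Parameters by non-compartmental analysis; AUClast by trapezoidal rule; values mean ± SD.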

[2] = Tmax in ICR mouse plasma at 10 mg/kg, ip measured upto 8 hrs by LC-MS/MS analysis; type: ADME, organism-based; in short: as §1
[3] = AUClast in ICR mouse plasma at 10 mg/kg, ip measured upto 8 hrs by LC-MS/MS analysis; type: ADME, organism-based; parameters: route intraperitoneal, dose 10 mg/kg, time <=8; in short: as §1
[4] = molecular target: 5-hydroxytryptamine receptor 1B (Homo sapiens, UniProt P28222); assay: Binding affinity to 5-HT1BR (unknown origin)
5-hydroxytryptamine receptor 1B, sequence (P28222 whole entry): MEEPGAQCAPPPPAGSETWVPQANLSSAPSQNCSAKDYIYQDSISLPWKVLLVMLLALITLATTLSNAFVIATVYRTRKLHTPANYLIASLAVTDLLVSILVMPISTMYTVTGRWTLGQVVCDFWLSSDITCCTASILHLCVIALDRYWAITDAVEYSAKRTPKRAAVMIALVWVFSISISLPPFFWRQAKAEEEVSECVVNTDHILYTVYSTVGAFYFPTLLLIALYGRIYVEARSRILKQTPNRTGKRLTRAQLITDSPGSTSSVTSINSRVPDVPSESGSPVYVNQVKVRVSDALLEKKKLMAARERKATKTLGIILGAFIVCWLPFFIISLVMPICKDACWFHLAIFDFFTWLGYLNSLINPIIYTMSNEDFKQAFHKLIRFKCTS
In short: (§2)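 Run by the NIMH Psychoactive Drug Screening Program as competition radioligand binding on crude membranes of cells expressing the recombinant receptor. Eleven dilutions (0.05 nM–50 μM, prepared at 5× assay concentration) were made in 50 mM Tris-HCl, 10 mM MgCl₂, 1 mM EDTA, pH 7.4. Incubation was 1.5 h at rt in the dark, followed by GF/B filtration (0.3% PEI) and scintillation counting. IC₅₀ was converted to Ki; at least triplicate.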

[5] = molecular target: T1, 5-hydroxytryptamine receptor 7 (Homo sapiens, UniProt P34969)
T1 sequence (P34969 whole entry): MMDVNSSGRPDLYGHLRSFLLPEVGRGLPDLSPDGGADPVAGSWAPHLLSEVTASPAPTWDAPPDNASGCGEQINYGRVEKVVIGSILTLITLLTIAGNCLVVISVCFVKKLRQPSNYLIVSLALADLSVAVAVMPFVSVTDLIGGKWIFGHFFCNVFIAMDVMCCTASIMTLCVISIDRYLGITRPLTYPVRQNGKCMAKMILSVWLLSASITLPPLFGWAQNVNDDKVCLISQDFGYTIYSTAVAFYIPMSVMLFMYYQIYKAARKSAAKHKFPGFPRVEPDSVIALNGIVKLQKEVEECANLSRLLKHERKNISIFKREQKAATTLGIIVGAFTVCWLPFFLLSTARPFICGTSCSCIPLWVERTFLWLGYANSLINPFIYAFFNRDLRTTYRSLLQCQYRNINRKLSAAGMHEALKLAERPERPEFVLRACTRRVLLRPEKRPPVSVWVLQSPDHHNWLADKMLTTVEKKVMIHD

[6] = Volume of distribution in steady state in ICR mouse plasma at 1 mg/kg, iv measured upto 8 hrs by LC-MS/MS analysis; type: ADME, organism-based; conditions: read-out: Vdss; in short: as §1
CYP2C9 = CYP2C9 (Homo sapiens, UniProt P11712); assay: Inhibition of CYP2C9 in human liver microsomes assessed as remaining activity at 10 uM using diclofenac as substrate preincubated for 5 mins followed by addition of NADPH generating system and incubated for 15 mins by LC/MS relative to control; type: ADME; conditions: probe diclofenac, time 20 min, read-out: Activity
CYP2C9, sequence (P11712 whole entry): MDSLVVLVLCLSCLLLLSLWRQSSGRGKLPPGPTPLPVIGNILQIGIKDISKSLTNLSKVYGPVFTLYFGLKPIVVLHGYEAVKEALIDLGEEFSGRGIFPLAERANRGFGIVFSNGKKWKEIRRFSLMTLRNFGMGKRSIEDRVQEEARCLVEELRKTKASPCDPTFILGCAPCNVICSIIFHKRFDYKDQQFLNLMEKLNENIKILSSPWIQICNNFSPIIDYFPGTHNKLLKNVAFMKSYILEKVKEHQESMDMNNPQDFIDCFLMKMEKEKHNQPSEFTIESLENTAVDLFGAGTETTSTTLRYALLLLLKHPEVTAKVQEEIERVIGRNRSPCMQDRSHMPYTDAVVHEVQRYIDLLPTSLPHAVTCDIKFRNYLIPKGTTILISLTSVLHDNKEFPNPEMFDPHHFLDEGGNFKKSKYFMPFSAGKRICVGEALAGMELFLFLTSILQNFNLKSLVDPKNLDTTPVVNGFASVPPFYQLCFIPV
In short: (§3)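 Human liver microsomes (0.25 mg/mL) in 0.1 M phosphate pH 7.4 with a five-substrate cocktail: phenacetin 50 μM, diclofenac 10 μM, S-mephenytoin 100 μM, dextromethorphan 5 μM, midazolam 2.5 μM. Compound at 0 (control) or 10 μM. Preincubated 5 min at 37 °C, NADPH-generating system added, 15 min at 37 °C. Stopped with acetonitrile plus internal standard; substrate metabolites measured by LC/MS.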

CYP1A2 = molecular target: T2, CYP1A2 (Homo sapiens, UniProt P05177); assay: Inhibition of CYP1A2 in human liver microsomes assessed as remaining activity at 10 uM using phenacetin as substrate preincubated for 5 mins followed by addition of NADPH generating system and incubated for 15 mins by LC/MS relative to control; type: ADME; conditions: probe phenacetin, time 20 min, read-out: Activity; in short: as §3
T2 sequence (P05177 whole entry): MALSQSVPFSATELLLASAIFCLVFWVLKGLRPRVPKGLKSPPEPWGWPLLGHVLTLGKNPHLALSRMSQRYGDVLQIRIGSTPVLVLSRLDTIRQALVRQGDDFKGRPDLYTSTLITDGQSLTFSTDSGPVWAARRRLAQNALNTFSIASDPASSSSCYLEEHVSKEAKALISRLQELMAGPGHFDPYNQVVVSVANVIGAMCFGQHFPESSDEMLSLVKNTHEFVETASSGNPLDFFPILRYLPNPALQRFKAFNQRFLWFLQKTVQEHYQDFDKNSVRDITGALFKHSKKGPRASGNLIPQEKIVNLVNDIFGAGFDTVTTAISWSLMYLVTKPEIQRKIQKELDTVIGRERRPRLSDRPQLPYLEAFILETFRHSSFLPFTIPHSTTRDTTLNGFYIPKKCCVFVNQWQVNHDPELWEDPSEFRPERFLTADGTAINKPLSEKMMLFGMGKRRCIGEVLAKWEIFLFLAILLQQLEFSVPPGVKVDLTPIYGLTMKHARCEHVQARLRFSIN

[7] = molecular target: T1, 5-hydroxytryptamine receptor 7; assay: Displacement of [3H] D-lysergic acid diethylamide from 5-HT7R (unknown origin) transfected in HEK293 cells incubated for 1.5 hrs by microbeta scintillation counter analysis; type: cell-based; conditions: read-out: Ki
CYP3A4 = CYP3A4 (Homo sapiens, UniProt P08684); assay: Inhibition of CYP3A4 in human liver microsomes assessed as remaining activity at 10 uM using midazolam as substrate preincubated for 5 mins followed by addition of NADPH generating system and incubated for 15 mins by LC/MS relative to control; type: ADME; conditions: probe midazolam, time 20 min, read-out: Activity; in short: as §3
CYP3A4, sequence (P08684 whole entry): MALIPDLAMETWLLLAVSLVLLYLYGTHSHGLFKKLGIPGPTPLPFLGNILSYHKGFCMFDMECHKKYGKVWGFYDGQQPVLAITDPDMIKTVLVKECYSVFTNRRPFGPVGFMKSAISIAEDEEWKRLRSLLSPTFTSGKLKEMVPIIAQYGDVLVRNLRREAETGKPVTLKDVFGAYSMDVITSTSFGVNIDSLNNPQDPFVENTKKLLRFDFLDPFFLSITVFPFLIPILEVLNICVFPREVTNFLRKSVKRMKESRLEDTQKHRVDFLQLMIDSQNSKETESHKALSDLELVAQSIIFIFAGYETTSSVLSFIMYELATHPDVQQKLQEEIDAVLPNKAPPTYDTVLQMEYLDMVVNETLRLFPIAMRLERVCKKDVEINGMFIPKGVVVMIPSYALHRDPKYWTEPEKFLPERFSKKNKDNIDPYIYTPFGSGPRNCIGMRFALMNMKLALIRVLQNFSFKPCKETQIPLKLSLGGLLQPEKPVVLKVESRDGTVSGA

[8] = molecular target: 5-hydroxytryptamine receptor 2A (Homo sapiens, UniProt P28223); assay: Binding affinity to 5-HT2AR (unknown origin); in short: as §2
5-hydroxytryptamine receptor 2A, sequence (P28223 whole entry): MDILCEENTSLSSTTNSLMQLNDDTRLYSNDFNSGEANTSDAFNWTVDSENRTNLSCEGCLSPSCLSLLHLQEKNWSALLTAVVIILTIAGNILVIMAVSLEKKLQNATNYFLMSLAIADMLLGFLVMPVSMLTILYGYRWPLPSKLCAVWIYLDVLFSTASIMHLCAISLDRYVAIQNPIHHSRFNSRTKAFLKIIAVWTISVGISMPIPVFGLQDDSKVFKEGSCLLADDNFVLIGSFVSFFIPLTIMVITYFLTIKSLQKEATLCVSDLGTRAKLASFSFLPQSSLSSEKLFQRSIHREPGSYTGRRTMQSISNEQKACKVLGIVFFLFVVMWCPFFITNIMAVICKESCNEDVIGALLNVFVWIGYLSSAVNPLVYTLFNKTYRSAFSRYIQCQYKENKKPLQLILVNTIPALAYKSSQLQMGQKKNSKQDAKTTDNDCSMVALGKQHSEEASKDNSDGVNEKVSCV

Mus musculus [9] = assay: Effect on wild type mouse assessed as time taken for duration of self grooming at 5 mg/kg, ip pretreated for 10 mins in presence of SB269970 followed by compound addition and measured after 30 mins under 40 lux lighting (reference value: 43.7 +/- 10.8 sec); type: functional; conditions: 0.5 h
Mus musculus [10] = assay: Effect on shank3-/- mouse model of autism spectrum disorder assessed as time taken for duration of self grooming at 5 mg/kg, ip pretreated for 10 mins in presence of SB269970 followed by compound addition and measured after 30 mins under 40 lux lighting (reference value: 224 +/- 47.4 sec); type: functional; conditions: 0.5 h
[11] = molecular target: 5-hydroxytryptamine receptor 5A (Homo sapiens, UniProt P47898); assay: Binding affinity to 5-HT5AR (unknown origin); in short: as §2
5-hydroxytryptamine receptor 5A, sequence (P47898 whole entry): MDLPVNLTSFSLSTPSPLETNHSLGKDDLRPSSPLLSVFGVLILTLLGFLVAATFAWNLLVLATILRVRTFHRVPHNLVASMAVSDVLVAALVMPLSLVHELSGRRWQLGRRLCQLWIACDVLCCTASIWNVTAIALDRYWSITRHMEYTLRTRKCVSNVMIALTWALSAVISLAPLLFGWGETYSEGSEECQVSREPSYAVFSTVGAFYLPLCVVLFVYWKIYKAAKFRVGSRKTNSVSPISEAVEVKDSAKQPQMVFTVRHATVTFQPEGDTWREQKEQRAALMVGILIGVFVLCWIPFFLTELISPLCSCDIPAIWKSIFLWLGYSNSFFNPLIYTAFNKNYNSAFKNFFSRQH

[12] = MRTinfinity in ICR mouse plasma at 1 mg/kg, iv measured upto 8 hrs by LC-MS/MS analysis; type: ADME, organism-based; in short: as §1
[13] = Half life in ICR mouse plasma at 10 mg/kg, ip measured upto 8 hrs by LC-MS/MS; type: ADME, organism-based; in short: as §1
[14] = molecular target: 5-hydroxytryptamine receptor 6 (Homo sapiens, UniProt P50406); assay: Binding affinity to 5-HT6R (unknown origin); in short: as §2
5-hydroxytryptamine receptor 6, sequence (P50406 whole entry): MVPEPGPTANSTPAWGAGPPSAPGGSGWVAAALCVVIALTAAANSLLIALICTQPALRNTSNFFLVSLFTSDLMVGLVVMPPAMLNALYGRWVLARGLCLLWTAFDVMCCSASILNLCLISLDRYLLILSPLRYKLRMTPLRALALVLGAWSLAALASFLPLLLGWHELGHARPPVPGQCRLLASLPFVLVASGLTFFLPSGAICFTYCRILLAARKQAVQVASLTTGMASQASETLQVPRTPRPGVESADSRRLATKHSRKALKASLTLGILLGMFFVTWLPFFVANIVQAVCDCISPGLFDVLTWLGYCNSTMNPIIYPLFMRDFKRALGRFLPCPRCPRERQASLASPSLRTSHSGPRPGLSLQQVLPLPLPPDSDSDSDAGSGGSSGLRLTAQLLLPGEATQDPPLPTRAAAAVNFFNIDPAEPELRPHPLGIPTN

[15] = Stability of compound in human liver microsomes assessed as compound remaining at 1 uM preincubated for 5 mins followed by addition of NADPH generating system and incubated for 30 mins by LC/MS relative to control; type: ADME, Microsome; conditions: time 35 min, read-out: Stability
In short: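 Human liver microsomes (0.5 mg/mL) in 0.1 M phosphate pH 7.4 with compound at 1 μM. Preincubated 5 min at 37 °C, then NADPH-generating system added and incubated 30 min at 37 °C. Quenched with acetonitrile containing internal standard, centrifuged, and supernatant analysed by LC/MS as percent compound remaining; verapamil as reference.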

[16] = molecular target: 5-hydroxytryptamine receptor 1D (Homo sapiens, UniProt P28221); assay: Binding affinity to 5-HT1DR (unknown origin); in short: as §2
5-hydroxytryptamine receptor 1D, sequence (P28221 whole entry): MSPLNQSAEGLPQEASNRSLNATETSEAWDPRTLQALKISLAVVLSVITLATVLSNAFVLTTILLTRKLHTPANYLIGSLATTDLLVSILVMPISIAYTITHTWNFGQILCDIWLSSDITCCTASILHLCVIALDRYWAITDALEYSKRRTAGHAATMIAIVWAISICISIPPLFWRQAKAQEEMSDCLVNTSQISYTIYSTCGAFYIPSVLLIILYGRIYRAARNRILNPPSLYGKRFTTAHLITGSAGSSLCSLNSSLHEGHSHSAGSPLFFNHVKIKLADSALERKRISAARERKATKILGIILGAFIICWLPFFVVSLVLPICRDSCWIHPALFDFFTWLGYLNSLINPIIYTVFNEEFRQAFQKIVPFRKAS

CCNCCc1ccc(Cl)c(-c2ccccc2OC)c1.Cl
Cmax [1]: 348 ng/mL | Tmax [2]: 24 min | AUC(0-t) at 8 h [3]: 442 ng·h/mL | pKi [4]: 6.24 | pEC50 [5]: 6.74 | Vd [6]: 19.5 L/kg | activity at 0.25 h, 10 µM (CYP2C9): > 100% | activity at 0.25 h, 10 µM (CYP1A2): 94.3% | pKi [7]: 8.55 | activity at 0.25 h, 10 µM (CYP3A4): 98.5% | pKi [8]: 6.28 | Time (Mus musculus [9]): 70.8 s | Time (Mus musculus [10]): 166 s | pKi [11]: 6.15 | MRT inf [12]: 42 min | half-life [13]: 60 min | pKi [14]: < 5.00 | remaining at 0.5 h, 1 µM [15]: 71.5% | pKi [16]: 8.28
